ChEMBL document CHEMBL1828498, “Identification and characterization of a novel integrin-linked kinase inhibitor” (J Med Chem, 2011)
Calls of active or inactive are those of the source. The rule behind the calls is not given here.

How the values were obtained:
SK-BR-3 [1] = assay: Reduction in YB-1 concentration in human SKBR3 cells expressing constitutively active ILK after 24 hrs by Western blot analysis; format: functional, cell-based
Procedure, shortened: (§1)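 PC-3 versus stable PC-3/CA-ILK, or SKBR3 versus transient SKBR3/CA-ILK (electroporation, used 48 h after), treated 24 h in 5% FBS medium; immunoblotting with ECL; representative of three experiments.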

PC-3 [2] = assay: Reduction in YB-1 concentration in human PC3 cells after 24 hrs by Western blot analysis; format: functional, cell-based; procedure, shortened: as §1
PC-3 [3] = assay: Reduction in HER2 mRNA expression in human PC3 cells after 24 hrs by RT-PCR analysis; format: functional, cell-based
Procedure, shortened: (§2)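 PC-3, PC-3/CA-ILK, SKBR3 and SKBR3/CA-ILK cells treated 24 h in 5% FBS medium; total RNA from 1 × 10^6 cells by Trizol, 1 μg reverse-transcribed, then PCR with gene-specific primers and β-actin reference.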

[4] = biological target: T1, Scaffold protein ILK (Homo sapiens) (UniProt Q13418); assay: Inhibition of ILK in human PC3 cells assessed as decrease in MLC phosphorylation by Western blot analysis; format: cell-based; conditions: PC-3
T1 sequence (whole entry): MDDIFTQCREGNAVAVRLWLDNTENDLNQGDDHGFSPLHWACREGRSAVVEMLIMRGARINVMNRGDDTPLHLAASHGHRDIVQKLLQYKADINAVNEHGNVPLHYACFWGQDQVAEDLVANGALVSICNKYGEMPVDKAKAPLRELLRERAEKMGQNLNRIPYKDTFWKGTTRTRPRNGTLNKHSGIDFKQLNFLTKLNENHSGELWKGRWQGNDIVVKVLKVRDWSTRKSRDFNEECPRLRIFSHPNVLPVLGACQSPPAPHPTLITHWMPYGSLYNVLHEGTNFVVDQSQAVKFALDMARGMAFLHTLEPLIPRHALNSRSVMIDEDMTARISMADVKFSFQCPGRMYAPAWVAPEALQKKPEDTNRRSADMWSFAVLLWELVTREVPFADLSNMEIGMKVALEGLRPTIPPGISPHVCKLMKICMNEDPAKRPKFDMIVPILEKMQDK
Procedure, shortened: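 PC-3 and MDA-MB-231 cells exposed 24 h in 5% FBS medium across a concentration series. Phospho-GSK3β (Ser9) and phospho-MLC (Thr18/Ser19) detected by immunoblot: SDS lysis, primary 1:1000 at 4°C for 2 h, HRP secondary, ECL. Representative of three experiments.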

PC-3 [5] = assay: Reduction in YB-1 concentration in human PC3 cells expressing constitutively active ILK after 24 hrs by Western blot analysis; format: functional, cell-based; procedure, shortened: as §1
SK-BR-3 [6] = assay: Reduction in YB-1 mRNA expression in human SKBR3 cells expressing constitutively active ILK after 24 hrs by RT-PCR analysis; format: functional, cell-based; procedure, shortened: as §2
[7] = biological target: Receptor-type tyrosine-protein kinase FLT3 (Homo sapiens) (UniProt P36888); assay: Inhibition of Flt3 at 5 uM assessed as remaining activity
Procedure, shortened: (§3)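 Panel of 20 recombinant kinases, profiled by a commercial vendor.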

PC-3 [8] = assay: Reduction in HER2 concentration in human PC3 cells expressing constitutively active ILK after 24 hrs by Western blot analysis; format: functional, cell-based; procedure, shortened: as §1
[9] = biological target: T1, Scaffold protein ILK (Homo sapiens); assay: Inhibition of ILK in human PC3 cells assessed as decrease in phosphorylated p38 concentration by Western blot analysis; format: cell-based; conditions: PC-3
Procedure, shortened: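 PC-3 cells exposed to graded concentrations for 24 h in 5% FBS medium. Immunoblotting for phospho-Tyr397-FAK, ERK1/2, p38 and JNK. Lysis in 1% SDS buffer, primary antibody 1:1000 at 4°C for 2 h, ECL. Three independent experiments.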

Mus musculus [10] = assay: Toxicity in nude mouse assessed as weight loss at 25 mg/kg, po administered for 35 days; format: organism-based; set-up: dose 25 mg/kg, route oral; conditions: in vivo, 840 h
Procedure, shortened: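 Male NCr nude mice bearing s.c. PC-3 tumors, dosed once daily by oral gavage in 0.5% methylcellulose/0.1% Tween 80 vehicle, 10 μL/g, for 35 days; body weight recorded weekly.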

[11] = biological target: Inhibitor of nuclear factor kappa-B kinase subunit beta (Homo sapiens) (UniProt O14920); assay: Inhibition of IKK-beta at 5 uM assessed as remaining activity; procedure, shortened: as §3
Mus musculus [12] = assay: Decrease in phosphorylation of GSK3-beta in human PC3 cells xenografted nude mouse tumor lysate at 25 mg/kg, po administered for 35 days by Western blot analysis; format: functional, organism-based; set-up: dose 25 mg/kg; conditions: Neoplasm, PC-3
Procedure, shortened: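 Male NCr athymic nude mice, 5–7 weeks, with s.c. PC-3 xenografts (0.5 × 10^6 cells in 50% Matrigel), dosed by oral gavage once daily for 35 days. Vehicle 0.5% methylcellulose, 0.1% Tween 80 in water, 10 μL/g. Tumors snap-frozen at sacrifice; three tumors per group immunoblotted.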

[13] = biological target: Tyrosine-protein kinase JAK3 (Homo sapiens) (UniProt P52333); assay: Inhibition of Jak3 at 5 uM assessed as remaining activity; procedure, shortened: as §3
[14] = biological target: Ribosomal protein S6 kinase alpha-1 (Homo sapiens) (UniProt Q15418); assay: Inhibition of Rsk1 at 5 uM assessed as remaining activity
[15] = biological target: T1, Scaffold protein ILK (Homo sapiens); assay: Inhibition of ILK in human PC3 cells expressing constitutively active ILK assessed as decrease in phosphorylated ERK1/2 concentration by Western blot analysis; format: cell-based; conditions: PC-3
Procedure, shortened: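 Stable PC-3 clones expressing GFP-CA-ILK (G418 250 μg/mL selection, GFP sorting) treated 24 h in 5% FBS medium. Phospho-ERK1/2 and phospho-p38 detected by immunoblot with ECL. Representative of three experiments.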

[16] = test system: 3-phosphoinositide dependent protein kinase-2, PDK2; assay: Inhibition of PDK2 in human PC3 cells assessed as Akt Ser-473 dephosphorylation by Western blot analysis; format: functional, cell-based; conditions: PC-3
Procedure, shortened: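 Cells exposed 24 h in 5% FBS medium, final DMSO 0.1%; lysed in 1% SDS/10 mM EDTA/50 mM Tris pH 8.1, equal protein on SDS-PAGE, nitrocellulose, primary antibody 1:1000 at 4°C for 2 h, HRP secondary 1:5000, ECL detection; blots representative of three independent experiments.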

[17] = biological target: Cyclin-dependent kinase 5/CDK5 activator 1 (Homo sapiens) (UniProt Q00535+Q15078); assay: Inhibition of CDK5/p25 at 5 uM assessed as remaining activity; format: protein-complex assay; procedure, shortened: as §3
PC-3 [18] = assay: Induction of apoptosis in human PC3 cells assessed as late apoptotic cells at 3 uM by annexin V/PI staining (reference value: 9.8%); format: functional
PrEC = assay: Antiproliferative activity against human PrEC cells at 1 to 5 uM by MTT assay; format: cell-based
Procedure, shortened: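 Cancer lines seeded 5000/well and nonmalignant PrEC/MEC 8000/well in 10% FBS, 24 h before treatment. Compound exposure 24 h in 5% FBS medium, 0.1% final DMSO. MTT (0.25 mg/mL) for 1 h at 37°C, dye solubilized in DMSO, absorbance read at 570 nm. Mean ± SD, n = 6.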

Mus musculus [19] = assay: Inhibition of phosphorylation of Thr-308-Akt in human PC3 cells xenografted nude mouse tumor lysate at 25 mg/kg, po administered for 35 days by Western blot analysis; format: functional, organism-based; set-up: dose 25 mg/kg; conditions: Neoplasm, PC-3
Procedure, shortened: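 Tumors harvested at terminal sacrifice after 35 days of daily oral dosing, snap-frozen and stored at -80°C; lysates immunoblotted, three representative tumors per group.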

SK-BR-3 [20] = assay: Reduction in YB-1 concentration in human SKBR3 cells after 24 hrs by Western blot analysis; format: functional, cell-based; procedure, shortened: as §1

Chain of Inhibitor of nuclear factor kappa-B kinase subunit beta (Homo sapiens) (O14920 whole entry): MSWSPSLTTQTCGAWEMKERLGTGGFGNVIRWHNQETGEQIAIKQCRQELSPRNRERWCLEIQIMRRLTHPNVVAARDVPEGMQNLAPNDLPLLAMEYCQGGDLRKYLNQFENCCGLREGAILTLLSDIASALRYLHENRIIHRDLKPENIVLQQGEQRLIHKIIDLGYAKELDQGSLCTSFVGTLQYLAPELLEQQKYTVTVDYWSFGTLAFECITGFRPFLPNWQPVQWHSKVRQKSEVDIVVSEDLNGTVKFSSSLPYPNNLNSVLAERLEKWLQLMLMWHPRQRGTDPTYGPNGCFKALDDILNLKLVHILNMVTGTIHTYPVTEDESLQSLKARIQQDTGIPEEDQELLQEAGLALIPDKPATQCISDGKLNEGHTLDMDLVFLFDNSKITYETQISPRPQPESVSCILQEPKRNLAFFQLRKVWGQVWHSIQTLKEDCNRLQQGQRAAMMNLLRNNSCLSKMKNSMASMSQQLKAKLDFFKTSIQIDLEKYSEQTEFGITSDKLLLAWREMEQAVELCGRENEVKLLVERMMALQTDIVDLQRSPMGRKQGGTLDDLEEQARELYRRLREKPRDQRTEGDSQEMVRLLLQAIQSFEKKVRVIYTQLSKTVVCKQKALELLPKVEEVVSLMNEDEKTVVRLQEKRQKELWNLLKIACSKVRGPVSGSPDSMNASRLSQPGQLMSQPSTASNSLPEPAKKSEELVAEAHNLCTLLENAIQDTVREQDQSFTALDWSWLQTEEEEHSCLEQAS
Chain of Cyclin-dependent kinase 5/CDK5 activator 1 (Homo sapiens) (Q00535 whole entry): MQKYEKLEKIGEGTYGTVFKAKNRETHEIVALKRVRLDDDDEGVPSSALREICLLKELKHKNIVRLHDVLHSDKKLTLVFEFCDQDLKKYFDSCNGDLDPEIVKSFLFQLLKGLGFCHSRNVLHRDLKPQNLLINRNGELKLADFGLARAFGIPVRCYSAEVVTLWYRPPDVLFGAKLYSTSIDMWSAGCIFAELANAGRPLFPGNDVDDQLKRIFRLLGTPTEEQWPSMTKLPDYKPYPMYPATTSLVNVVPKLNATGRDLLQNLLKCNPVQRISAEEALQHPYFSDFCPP
Chain of Cyclin-dependent kinase 5/CDK5 activator 1 (Homo sapiens) (Q15078 99-307 partner limits assumed): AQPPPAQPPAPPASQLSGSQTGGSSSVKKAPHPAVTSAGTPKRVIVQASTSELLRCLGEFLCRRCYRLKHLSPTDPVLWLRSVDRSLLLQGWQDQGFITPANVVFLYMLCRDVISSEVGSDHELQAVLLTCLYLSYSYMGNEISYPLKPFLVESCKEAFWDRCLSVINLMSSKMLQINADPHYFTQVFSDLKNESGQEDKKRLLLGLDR
Chain of Tyrosine-protein kinase JAK3 (Homo sapiens) (P52333 whole entry): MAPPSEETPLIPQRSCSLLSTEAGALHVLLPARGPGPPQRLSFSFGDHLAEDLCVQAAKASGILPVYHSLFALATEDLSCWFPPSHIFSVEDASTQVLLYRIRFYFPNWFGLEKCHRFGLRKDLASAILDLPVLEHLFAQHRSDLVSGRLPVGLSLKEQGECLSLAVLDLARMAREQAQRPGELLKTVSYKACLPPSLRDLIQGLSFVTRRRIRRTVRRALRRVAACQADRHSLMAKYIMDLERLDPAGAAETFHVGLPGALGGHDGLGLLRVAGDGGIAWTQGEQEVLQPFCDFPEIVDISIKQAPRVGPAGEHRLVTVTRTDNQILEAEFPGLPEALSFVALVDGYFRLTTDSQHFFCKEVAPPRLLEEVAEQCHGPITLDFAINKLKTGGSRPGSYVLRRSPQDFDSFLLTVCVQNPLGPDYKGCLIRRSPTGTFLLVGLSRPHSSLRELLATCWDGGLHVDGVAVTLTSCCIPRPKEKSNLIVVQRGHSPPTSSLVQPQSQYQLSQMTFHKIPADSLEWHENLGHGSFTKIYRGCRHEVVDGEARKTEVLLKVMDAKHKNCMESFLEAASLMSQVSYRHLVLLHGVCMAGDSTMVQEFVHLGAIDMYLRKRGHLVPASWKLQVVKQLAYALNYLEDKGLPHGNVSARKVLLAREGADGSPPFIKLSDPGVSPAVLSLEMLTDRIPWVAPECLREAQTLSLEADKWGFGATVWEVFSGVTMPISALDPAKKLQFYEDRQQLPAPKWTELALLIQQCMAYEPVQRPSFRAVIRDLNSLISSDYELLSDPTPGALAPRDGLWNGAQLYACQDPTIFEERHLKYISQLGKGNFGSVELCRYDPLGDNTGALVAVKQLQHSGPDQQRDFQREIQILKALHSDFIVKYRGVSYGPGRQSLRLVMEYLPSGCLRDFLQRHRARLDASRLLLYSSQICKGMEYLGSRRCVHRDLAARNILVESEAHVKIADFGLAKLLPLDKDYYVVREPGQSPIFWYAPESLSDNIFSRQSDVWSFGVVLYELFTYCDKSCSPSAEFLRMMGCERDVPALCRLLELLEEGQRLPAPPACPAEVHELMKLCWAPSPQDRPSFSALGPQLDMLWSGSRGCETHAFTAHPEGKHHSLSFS
Chain of Receptor-type tyrosine-protein kinase FLT3 (Homo sapiens) (P36888 whole entry): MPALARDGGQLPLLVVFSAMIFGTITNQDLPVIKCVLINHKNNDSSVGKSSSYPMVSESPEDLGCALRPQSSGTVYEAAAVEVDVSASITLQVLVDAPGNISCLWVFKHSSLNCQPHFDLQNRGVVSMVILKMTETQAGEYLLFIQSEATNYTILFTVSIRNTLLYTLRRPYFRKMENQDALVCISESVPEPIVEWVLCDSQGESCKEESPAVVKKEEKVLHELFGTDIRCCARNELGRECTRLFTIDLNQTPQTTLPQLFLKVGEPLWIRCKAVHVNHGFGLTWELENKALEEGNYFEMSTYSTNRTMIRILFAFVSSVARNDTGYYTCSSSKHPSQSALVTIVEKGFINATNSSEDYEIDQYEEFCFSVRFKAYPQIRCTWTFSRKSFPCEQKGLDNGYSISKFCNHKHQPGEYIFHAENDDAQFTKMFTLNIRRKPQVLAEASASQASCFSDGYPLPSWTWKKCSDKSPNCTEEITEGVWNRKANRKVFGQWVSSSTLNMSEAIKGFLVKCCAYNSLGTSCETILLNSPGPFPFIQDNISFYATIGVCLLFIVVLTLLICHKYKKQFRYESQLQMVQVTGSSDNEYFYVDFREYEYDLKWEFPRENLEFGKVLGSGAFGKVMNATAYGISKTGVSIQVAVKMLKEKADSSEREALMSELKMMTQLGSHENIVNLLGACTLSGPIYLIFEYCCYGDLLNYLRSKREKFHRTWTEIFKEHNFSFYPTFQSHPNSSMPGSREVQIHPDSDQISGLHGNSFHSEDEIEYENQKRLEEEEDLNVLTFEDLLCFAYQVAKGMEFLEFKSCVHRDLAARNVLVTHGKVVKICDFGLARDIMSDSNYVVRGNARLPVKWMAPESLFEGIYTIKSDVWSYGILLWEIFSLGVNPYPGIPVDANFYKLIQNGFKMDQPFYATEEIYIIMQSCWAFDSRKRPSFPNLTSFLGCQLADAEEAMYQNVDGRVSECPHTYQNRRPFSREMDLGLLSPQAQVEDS
Chain of Ribosomal protein S6 kinase alpha-1 (Homo sapiens) (Q15418 whole entry): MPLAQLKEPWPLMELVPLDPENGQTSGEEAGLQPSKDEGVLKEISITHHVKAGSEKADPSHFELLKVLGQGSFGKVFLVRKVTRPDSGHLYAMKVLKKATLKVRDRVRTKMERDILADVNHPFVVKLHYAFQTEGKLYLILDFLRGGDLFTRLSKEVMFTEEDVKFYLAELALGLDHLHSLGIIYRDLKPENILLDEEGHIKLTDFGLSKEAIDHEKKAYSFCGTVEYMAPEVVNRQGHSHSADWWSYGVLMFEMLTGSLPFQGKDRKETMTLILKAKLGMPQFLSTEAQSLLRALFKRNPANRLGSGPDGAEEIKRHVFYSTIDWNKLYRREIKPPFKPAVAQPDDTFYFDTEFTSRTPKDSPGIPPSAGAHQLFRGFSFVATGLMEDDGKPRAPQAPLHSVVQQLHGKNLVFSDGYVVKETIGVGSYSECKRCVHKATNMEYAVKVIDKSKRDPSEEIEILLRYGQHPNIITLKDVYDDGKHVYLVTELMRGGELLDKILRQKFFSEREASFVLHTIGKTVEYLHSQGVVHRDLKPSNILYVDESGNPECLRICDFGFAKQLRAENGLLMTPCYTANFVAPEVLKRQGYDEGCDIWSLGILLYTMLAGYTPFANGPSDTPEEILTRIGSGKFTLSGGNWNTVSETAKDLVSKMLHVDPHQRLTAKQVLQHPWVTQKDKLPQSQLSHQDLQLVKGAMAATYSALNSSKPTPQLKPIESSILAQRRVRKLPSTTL

## CNC(=O)CCc1cc(-c2ccc(-c3ccc(C(F)(F)F)cc3)cc2)n(-c2ccc(N3CCNCC3)cc2)n1
SK-BR-3 [1]
  Activity: inactive
PC-3 [2]
  Activity: Dose-dependent effect
PC-3 [3]
  Activity: Dose-dependent effect
[4]
  inhibition: Active
PC-3 [5]
  Activity: inactive
SK-BR-3 [6]
  Activity: inactive
[7]
  Activity: 66%
PC-3 [8]
  Activity: inactive
[9]
  inhibition: Dose-dependent effect
Mus musculus [10]
  Activity: Non-toxic
[11]
  Activity: 102%
Mus musculus [12]
  Activity: Active
[13]
  Activity: 128%
[14]
  Activity: 65%
[15]
  inhibition: inactive
[16]
  inhibition: Dose-dependent effect
[17]
  Activity: 98%
PC-3 [18]
  Activity: 14.9%
PrEC
  inhibition (INH): Not Active
Mus musculus [19]
  Activity: inactive
SK-BR-3 [20]
  Activity: Dose-dependent effect
